Assay results from ChEMBL document CHEMBL2434872, “Modulation of A2B adenosine receptor by 1-Benzyl-3-ketoindole derivatives” (Eur J Med Chem, 2013).
Calls of active or inactive are those of the source. The calls are words filed in the database; no cut-off is given here.

What was measured:
[1] = tested on: CHO; test: Effect on cAMP production in adenosine receptor-deficient wild type CHO cells; type: functional, cell-based; settings: Cricetulus griseus
[2] = target: T1, Adenosine receptor A3 (Homo sapiens, UniProt P0DMS8); test: Displacement of [125I]AB-MECA from human adenosine A3 receptor expressed in CHO cell membrane after 90 mins; type: cell membranes
T1 sequence (P0DMS8 whole entry): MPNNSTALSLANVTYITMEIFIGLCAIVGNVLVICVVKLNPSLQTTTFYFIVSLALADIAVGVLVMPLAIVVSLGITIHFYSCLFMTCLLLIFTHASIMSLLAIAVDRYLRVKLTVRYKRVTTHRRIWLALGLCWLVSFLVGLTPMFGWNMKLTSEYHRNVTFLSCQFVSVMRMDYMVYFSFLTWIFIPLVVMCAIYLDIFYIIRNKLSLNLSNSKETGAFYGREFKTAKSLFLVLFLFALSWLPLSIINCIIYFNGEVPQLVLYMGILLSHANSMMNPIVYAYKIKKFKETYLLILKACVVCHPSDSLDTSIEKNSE

[3] = target: Adenosine receptor A2a (Homo sapiens, UniProt P29274); test: Displacement of [3H]NECA from human adenosine A2A receptor expressed in CHO cell membrane after 90 mins; type: cell membranes
Chain of Adenosine receptor A2a (P29274 whole entry): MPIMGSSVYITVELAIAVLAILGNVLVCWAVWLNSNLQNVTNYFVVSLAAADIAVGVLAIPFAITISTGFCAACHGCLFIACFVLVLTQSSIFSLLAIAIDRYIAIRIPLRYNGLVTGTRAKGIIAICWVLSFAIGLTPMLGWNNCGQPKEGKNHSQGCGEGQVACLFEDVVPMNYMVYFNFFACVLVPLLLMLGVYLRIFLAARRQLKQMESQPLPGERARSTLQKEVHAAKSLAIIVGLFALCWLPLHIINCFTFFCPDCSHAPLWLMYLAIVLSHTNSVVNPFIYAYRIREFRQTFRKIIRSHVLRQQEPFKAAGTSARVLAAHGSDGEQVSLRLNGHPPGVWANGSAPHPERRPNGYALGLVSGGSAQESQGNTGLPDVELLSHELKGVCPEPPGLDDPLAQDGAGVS

[4] = target: T2, Adenosine receptor A1 (Homo sapiens, UniProt P30542); test: Displacement of [3H]DPCPX from human adenosine A1 receptor expressed in CHO cell membrane after 180 mins; type: cell membranes
T2 sequence (P30542 whole entry): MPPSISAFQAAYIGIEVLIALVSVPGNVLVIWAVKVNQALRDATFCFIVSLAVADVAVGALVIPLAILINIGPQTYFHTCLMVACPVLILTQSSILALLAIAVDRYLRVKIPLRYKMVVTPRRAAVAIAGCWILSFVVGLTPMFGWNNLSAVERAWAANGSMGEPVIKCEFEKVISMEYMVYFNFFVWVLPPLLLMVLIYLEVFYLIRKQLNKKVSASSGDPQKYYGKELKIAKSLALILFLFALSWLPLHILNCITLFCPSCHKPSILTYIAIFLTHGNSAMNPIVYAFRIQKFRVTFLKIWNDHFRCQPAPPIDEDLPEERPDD

[5] = target: T3, Adenosine receptor A1 (Homo sapiens) (UniProt P30542); test: (§1) Antagonist activity at human recombinant adenosine A1 receptor expressed in CHO cells assessed as inhibition of NECA-mediated reduction of intracellular [3H]-cAMP accumulation incubated for 15 mins prior to NECA induction measured after 30 mins by liquid scintillation spectrometric analysis in presence of forskolin; type: functional, cell-based
T3 sequence (whole entry): T2 sequence (P30542 whole entry)
Method in brief: (§2)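 CHO cells stably expressing human A1 receptor were plated for 24 h, then preincubated 15 min at 37 °C in DMEM with ADA (1 U/mL) and Ro20-1724 (20 µM). Compound (1 nM–10 µM) was added for 15 min, then 10 nM NECA with 1 µM forskolin for 15 min. Lysis was in 0.4 N HCl. cAMP was measured by [3H]cAMP competition with bovine adrenal binding protein, as % of forskolin level. IC50 from ≥3 experiments, duplicates.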

[6] = target: T2, Adenosine receptor A1; test: as §1; type: functional, cell-based; method in brief: as §2

Row | SMILES | Activity [1] | Ki [2] [nM] | Ki [3] [µM] | Ki [4] [µM] | inhibition [5] | IC50 [6] [nM]
1 | O=C(NCc1ccccc1)C(=O)c1cn(Cc2ccccc2)c2ccccc12 | inactive |  |  |  |  | 
2 | O=C(Nc1ccccc1)C(=O)c1cn(Cc2ccccc2)c2ccccc12 | inactive | > 1000 | > 10 | > 10 |  | 
3 | O=C(C(=O)c1cn(Cc2ccccc2)c2ccccc12)c1cccs1 | inactive | > 1000 | > 10 | > 10 |  | 
4 | O=C(C(=O)c1cn(Cc2ccccc2)c2ccccc12)c1ccccc1 | inactive | > 1000 | > 10 | 0.162 | Dose-dependent effect | 404
5 | O=C(Nc1ccccc1)c1cn(Cc2ccccc2)c2ccccc12 | inactive | > 1000 | > 10 | > 10 |  | 
6 | O=C(C(=O)c1cn(Cc2ccccc2)c2ccccc12)c1ccco1 | inactive | > 1000 | > 10 | 0.343 | Dose-dependent effect | 291
7 | O=C(NCc1ccccc1)c1cn(Cc2ccccc2)c2ccccc12 | inactive | > 1000 | > 10 | > 10 |  | 
